ChEMBL document CHEMBL1817667, “Synthesis and antimicrobial properties of some new thiazolyl coumarin derivatives” (2011)
In brackets after ≈: the same amount, converted by molar mass.

Legend:
Type in all cases: functional
Staphylococcus aureus = test: Antibacterial activity against Staphylococcus aureus ATCC 25923 after 24 hrs by MTT assay; settings: ATCC 25923, 24 h
Method in brief: (§1)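 Broth microdilution. Inocula were grown in Mueller-Hinton broth from subcultures on nutrient agar (37 °C, 48 h) and set to McFarland 0.5. Compounds in DMSO were diluted with water, then two-fold serially from 3.91 to 250 µg/mL. Gentamicin and tetracycline served as positive controls and DMSO as negative. Plates ran 37 °C for 24 h, then MTT (0.2 mg/mL) for 30 min. MIC was the lowest concentration preventing the yellow-to-purple change.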

Haemophilus influenzae = test: Antibacterial activity against Haemophilus influenzae ATCC 10211 after 24 hrs by MTT assay; method in brief: as §1
Streptococcus pyogenes = test: Antibacterial activity against Streptococcus pyogenes ATCC 19615 after 24 hrs by MTT assay; settings: ATCC 19615, 24 h; method in brief: as §1
Candida albicans = test: Antifungal activity against Candida albicans ATCC 10231 after 24 hrs by MTT assay; settings: ATCC 10231, 24 h; method in brief: as §1
[1] = system: Mycobacterium tuberculosis; test: Antibacterial activity against Mycobacterium tuberculosis H37Rv ATCC 27294 after 5 days by MTT assay; settings: H37Rv ATCC 27294, 120 h
Method in brief: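 Inoculum from log-phase culture in Middlebrook 7H9 with ADC, set to McFarland no. 1 (approximately 3×10^7 CFU/mL), then diluted 1:20 in 7H9-OADC. Compounds in DMSO/water, two-fold series 3.91–250 μg/mL, tested in triplicate. Isoniazid positive control, drug-free growth wells. Incubated 37 °C, 8% CO₂. MTT–Tween 80 added to a control well; once purple, added to all wells. MIC read next day.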

Row | Compound | MIC (Staphylococcus aureus) | MIC (Haemophilus influenzae; ATCC 10211, 24 h) | MIC (Streptococcus pyogenes) | MIC (Candida albicans) | MIC [1] | MIC (Haemophilus influenzae)
1 | CN(C)[C@@H]1C(O)=C(C(N)=O)C(=O)[C@@]2(O)C(O)=C3C(=O)c4c(O)cccc4[C@@](C)(O)[C@H]3C[C@@H]12 [TETRACYCLINE] | 70 µM (≈ 31.1 µg/mL) | 35 µM (≈ 15.6 µg/mL) | 14 µM (≈ 6.22 µg/mL) | – | – | –
2 | O=c1oc2ccccc2cc1-c1csc(N/N=C\c2ccccc2O)n1 | 172 µM (≈ 62.5 µg/mL) | 43 µM (≈ 15.6 µg/mL) | 344 µM (≈ 125 µg/mL) | 86 µM (≈ 31.3 µg/mL) | 43 µM (≈ 15.6 µg/mL) | –
3 | GENTAMICIN | – | – | – | – | – | 13 µM
4 | OC(Cn1cncn1)(Cn1cncn1)c1ccc(F)cc1F [FLUCONAZOLE] | – | – | – | 10 µM (≈ 3.06 µg/mL) | – | –
5 | O=c1oc2ccccc2cc1-c1csc(NN=C(c2ccccc2)c2ccccc2)n1 | 295 µM (≈ 125 µg/mL) | 147 µM (≈ 62.3 µg/mL) | 295 µM (≈ 125 µg/mL) | 147 µM (≈ 62.3 µg/mL) | 147 µM (≈ 62.3 µg/mL) | –
6 | O=c1oc2ccccc2cc1-c1csc(N/N=C\c2ccc(O)cc2O)n1 | 82 µM (≈ 31.1 µg/mL) | 329 µM (≈ 125 µg/mL) | 329 µM (≈ 125 µg/mL) | 165 µM (≈ 62.6 µg/mL) | 329 µM (≈ 125 µg/mL) | –
7 | C/C(=N/Nc1nc(-c2cc3ccccc3oc2=O)cs1)c1cc2cc(Br)ccc2oc1=O | 62 µM (≈ 31.5 µg/mL) | 15 µM (≈ 7.63 µg/mL) | 62 µM (≈ 31.5 µg/mL) | 31 µM (≈ 15.8 µg/mL) | 15 µM (≈ 7.63 µg/mL) | –
8 | O=c1oc2ccccc2cc1-c1csc(N/N=C\c2cc(Br)ccc2O)n1 | 35 µM (≈ 15.5 µg/mL) | 17 µM (≈ 7.52 µg/mL) | 17 µM (≈ 7.52 µg/mL) | 35 µM (≈ 15.5 µg/mL) | 17 µM (≈ 7.52 µg/mL) | –
9 | O=c1oc2ccccc2cc1-c1csc(N/N=C\c2c(O)ccc3ccccc23)n1 | 75 µM (≈ 31 µg/mL) | 151 µM (≈ 62.4 µg/mL) | 75 µM (≈ 31 µg/mL) | 151 µM (≈ 62.4 µg/mL) | 75 µM (≈ 31 µg/mL) | –
10 | C/C(=N\Nc1nc(-c2cc3ccccc3oc2=O)cs1)c1ccc(O)cc1 | 165 µM (≈ 62.3 µg/mL) | 331 µM (≈ 125 µg/mL) | 165 µM (≈ 62.3 µg/mL) | 331 µM (≈ 125 µg/mL) | > 663 µM | –
11 | O=c1oc2ccccc2cc1-c1csc(N/N=C\c2cccc3ccccc23)n1 | 157 µM (≈ 62.4 µg/mL) | 314 µM (≈ 125 µg/mL) | 314 µM (≈ 125 µg/mL) | 157 µM (≈ 62.4 µg/mL) | 157 µM (≈ 62.4 µg/mL) | –
12 | C/C(=N/Nc1nc(-c2cc3ccccc3oc2=O)cs1)c1cc2ccc(O)cc2oc1=O | 17 µM (≈ 7.57 µg/mL) | 35 µM (≈ 15.6 µg/mL) | 72 µM (≈ 32.1 µg/mL) | 140 µM (≈ 62.4 µg/mL) | 17 µM (≈ 7.57 µg/mL) | –
13 | O=c1oc2ccccc2cc1-c1csc(N/N=C\c2cccc(O)c2)n1 | 172 µM (≈ 62.5 µg/mL) | 172 µM (≈ 62.5 µg/mL) | 344 µM (≈ 125 µg/mL) | 172 µM (≈ 62.5 µg/mL) | 172 µM (≈ 62.5 µg/mL) | –
14 | O=c1oc2ccccc2cc1-c1csc(N/N=C\c2ccc(O)cc2)n1 | 344 µM (≈ 125 µg/mL) | 344 µM (≈ 125 µg/mL) | 172 µM (≈ 62.5 µg/mL) | 172 µM (≈ 62.5 µg/mL) | 344 µM (≈ 125 µg/mL) | –
15 | NNC(=O)c1ccncc1 [ISONIAZID] | – | – | – | – | 1.3 µM (≈ 0.178 µg/mL) | –
16 | COc1cccc(/C=N\Nc2nc(-c3cc4ccccc4oc3=O)cs2)c1O | 159 µM (≈ 62.6 µg/mL) | 79 µM (≈ 31.1 µg/mL) | 159 µM (≈ 62.6 µg/mL) | 79 µM (≈ 31.1 µg/mL) | 79 µM (≈ 31.1 µg/mL) | –
